Experimental data as given in ChEMBL document CHEMBL1155222, “Synthesis and anticancer activity of N-bis(trifluoromethyl)alkyl-N'-thiazolyl and N-bis(trifluoromethyl)alkyl-N'-benzothiazolyl ureas” (2009).

Key:
Format in all cases: functional
K562 = assay: Anticancer activity against human K562 cells after 48 hrs by sulforhodamine B assay; details: K562, 48 h
Method in brief: (§1)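 NCI 60-cell-line screen. Cells grown in RPMI 1640 with 5% FBS and 2 mM L-glutamine, plated at 5000–40,000 cells/well, and preincubated 24 h at 37 °C under 5% CO2. Compounds were taken from DMSO stocks and tested at five final concentrations, 10^-4 to 10^-8 M, for 48 h. Cells were TCA-fixed, stained with 0.4% SRB, and read at 515 nm. GI50, TGI and LC50 were derived as log molar values.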

SN12C = assay: Anticancer activity against human SN12C cells after 48 hrs by sulforhodamine B assay
Method in brief: (§2)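 NCI 60-cell-line panel; cells grown in RPMI 1640 with 5% FBS and 2 mM L-glutamine, plated at 5000–40,000 cells/well and preincubated 24 h at 37 °C, 5% CO2. Compounds came from DMSO stocks diluted in medium with gentamicin and were tested at five final concentrations, 10^-4 to 10^-8 M, for 48 h. Cells were fixed with TCA, stained with SRB and read at 515 nm. GI50, TGI and LC50 were derived as log molar values.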

HOP-92 = assay: Anticancer activity against human HOP92 cells after 48 hrs by sulforhodamine B assay; details: HOP-92, 48 h; method in brief: as §1
UACC-257 = assay: Anticancer activity against human UACC257 cells after 48 hrs by sulforhodamine B assay; details: UACC-257, 48 h; method in brief: as §2
UACC-62 = assay: Anticancer activity against human UACC62 cells after 48 hrs by sulforhodamine B assay; details: UACC-62, 48 h; method in brief: as §2
UO-31 = assay: Anticancer activity against human UO31 cells after 48 hrs by sulforhodamine B assay; details: UO-31, 48 h; method in brief: as §2
EKVX = assay: Anticancer activity against human EKVX cells after 48 hrs by sulforhodamine B assay; method in brief: as §1
786-0 = assay: Anticancer activity against human 786-0 cells after 48 hrs by sulforhodamine B assay; details: 786-0, 48 h; method in brief: as §1
SF-268 = assay: Anticancer activity against human SF268 cells after 48 hrs by sulforhodamine B assay; details: SF-268, 48 h; method in brief: as §1
NCI/ADR-RES = assay: Anticancer activity against human NCI/ADR-RES cells after 48 hrs by sulforhodamine B assay; method in brief: as §1
SK-MEL-2 = assay: Anticancer activity against human SK-MEL-2 cells after 48 hrs by sulforhodamine B assay; details: SK-MEL-2, 48 h; method in brief: as §1
SNB-75 = assay: Anticancer activity against human SNB75 cells after 48 hrs by sulforhodamine B assay; details: SNB-75, 48 h; method in brief: as §2
CCRF-CEM = assay: Anticancer activity against human CCRF-CEM cells after 48 hrs by sulforhodamine B assay; method in brief: as §1
T47D = assay: Anticancer activity against human T47D cells after 48 hrs by sulforhodamine B assay; method in brief: as §2
IGROV-1 = assay: Anticancer activity against human IGROV1 cells after 48 hrs by sulforhodamine B assay; details: IGROV-1, 48 h; method in brief: as §1
HCT-116 = assay: Anticancer activity against human HCT116 cells after 48 hrs by sulforhodamine B assay; details: HCT-116, 48 h; method in brief: as §1
A498 = assay: Anticancer activity against human A498 cells after 48 hrs by sulforhodamine B assay; details: A498, 48 h; method in brief: as §1
SK-MEL-28 = assay: Anticancer activity against human SK-MEL-28 cells after 48 hrs by sulforhodamine B assay; details: SK-MEL-28, 48 h; method in brief: as §1
SF-539 = assay: Anticancer activity against human SF539 cells after 48 hrs by sulforhodamine B assay; details: SF-539, 48 h; method in brief: as §1
PC-3 = assay: Anticancer activity against human PC3 cells after 48 hrs by sulforhodamine B assay; details: PC-3, 48 h; method in brief: as §1
OVCAR-4 = assay: Anticancer activity against human OVCAR4 cells after 48 hrs by sulforhodamine B assay; details: OVCAR-4, 48 h; method in brief: as §1
M14 = assay: Anticancer activity against human M14 cells after 48 hrs by sulforhodamine B assay; details: M14, 48 h; method in brief: as §1
MDA-MB-231 = assay: Anticancer activity against human MDA-MB-231 cells after 48 hrs by sulforhodamine B assay; details: MDA-MB-231, 48 h; method in brief: as §1
RXF 393 = assay: Anticancer activity against human RXF393 cells after 48 hrs by sulforhodamine B assay; details: RXF 393, 48 h; method in brief: as §1
NCI-H226 = assay: Anticancer activity against human NCI-H226 cells after 48 hrs by sulforhodamine B assay; details: NCI-H226, 48 h; method in brief: as §1
MCF7 = assay: Anticancer activity against human MCF7 cells after 48 hrs by sulforhodamine B assay; details: MCF7, 48 h; method in brief: as §1
SK-OV-3 = assay: Anticancer activity against human SKOV3 cells after 48 hrs by sulforhodamine B assay; details: SK-OV-3, 48 h; method in brief: as §1
CAKI-1 = assay: Anticancer activity against human Caki1 cells after 48 hrs by sulforhodamine B assay; details: CAKI-1, 48 h; method in brief: as §1
HT-29 = assay: Anticancer activity against human HT-29 cells after 48 hrs by sulforhodamine B assay; details: HT-29, 48 h; method in brief: as §1
NCI-H522 = assay: Anticancer activity against human NCI-H522 cells after 48 hrs by sulforhodamine B assay; details: NCI-H522, 48 h; method in brief: as §1
OVCAR-3 = assay: Anticancer activity against human OVCAR-3 cells after 48 hrs by sulforhodamine B assay; details: OVCAR-3, 48 h; method in brief: as §1
COLO 205 = assay: Anticancer activity against human COLO205 cells after 48 hrs by sulforhodamine B assay; details: COLO 205, 48 h; method in brief: as §1
OVCAR-8 = assay: Anticancer activity against human OVCAR8 cells after 48 hrs by sulforhodamine B assay; details: OVCAR-8, 48 h; method in brief: as §1
SK-MEL-5 = assay: Anticancer activity against human SK-MEL-5 cells after 48 hrs by sulforhodamine B assay; details: SK-MEL-5, 48 h; method in brief: as §1
MDA-MB-435 = assay: Anticancer activity against human MDA-MB-435 cells after 48 hrs by sulforhodamine B assay; details: MDA-MB-435, 48 h; method in brief: as §1
ACHN = assay: Anticancer activity against human ACHN cells after 48 hrs by sulforhodamine B assay; method in brief: as §1
[1] = Anticancer activity against human Hs 578T cells after 48 hrs by sulforhodamine B assay; method in brief: as §1
HCT-15 = assay: Anticancer activity against human HCT15 cells after 48 hrs by sulforhodamine B assay; details: HCT-15, 48 h; method in brief: as §1
LOX IMVI = assay: Anticancer activity against human LOXIMVI cells after 48 hrs by sulforhodamine B assay; method in brief: as §1
OVCAR-5 = assay: Anticancer activity against human OVCAR5 cells after 48 hrs by sulforhodamine B assay; details: OVCAR-5, 48 h; method in brief: as §1
BT-549 = assay: Anticancer activity against human BT549 cells after 48 hrs by sulforhodamine B assay; details: BT-549, 48 h; method in brief: as §1
U-251 = assay: Anticancer activity against human U251 cells after 48 hrs by sulforhodamine B assay; details: U-251, 48 h; method in brief: as §2
A549 = assay: Anticancer activity against human A549 cells after 48 hrs by sulforhodamine B assay; details: A549, 48 h; method in brief: as §1
MOLT-4 = assay: Anticancer activity against human MOLT4 cells after 48 hrs by sulforhodamine B assay; details: MOLT-4, 48 h; method in brief: as §1

O=c1[nH]cc(F)c(=O)[nH]1 [FLUOROURACIL]
GI50 (K562): 3.55 µM
GI50 (SN12C): 0.501 µM
GI50 (HOP-92): 77.6 µM
GI50 (UACC-257): 3.55 µM
GI50 (UACC-62): 0.525 µM
GI50 (UO-31): 1.41 µM
GI50 (EKVX): 61.7 µM
GI50 (786-0): 0.724 µM
GI50 (SF-268): 1.58 µM
GI50 (NCI/ADR-RES): 0.316 µM
GI50 (SK-MEL-2): 56.2 µM
GI50 (SNB-75): 79.4 µM
GI50 (CCRF-CEM): 9.77 µM
GI50 (T47D): 8.13 µM
GI50 (IGROV-1): 1.23 µM
GI50 (HCT-116): 0.229 µM
GI50 (A498): 0.398 µM
GI50 (SK-MEL-28): 1.02 µM
GI50 (SF-539): 0.0631 µM
GI50 (PC-3): 2.34 µM
GI50 (OVCAR-4): 4.47 µM
GI50 (M14): 0.977 µM
GI50 (MDA-MB-231): 6.61 µM
GI50 (RXF 393): 2.63 µM
GI50 (NCI-H226): 55 µM
GI50 (MCF7): 0.0794 µM
GI50 (SK-OV-3): 21.9 µM
GI50 (CAKI-1): 0.0724 µM
GI50 (HT-29): 0.178 µM
GI50 (NCI-H522): 7.24 µM
GI50 (OVCAR-3): 0.0158 µM
GI50 (COLO 205): 0.158 µM
GI50 (OVCAR-8): 1.74 µM
GI50 (SK-MEL-5): 0.468 µM
GI50 (MDA-MB-435): 0.0724 µM
GI50 (ACHN): 0.295 µM
GI50 [1]: 9.77 µM
GI50 (HCT-15): 0.11 µM
GI50 (LOX IMVI): 0.245 µM
GI50 (OVCAR-5): 11 µM
GI50 (BT-549): 10.7 µM
GI50 (U-251): 0.912 µM
GI50 (A549): 0.191 µM
GI50 (MOLT-4): 0.355 µM

O=C(Nc1nccs1)NC(C(F)(F)F)C(F)(F)F
GI50 (K562): 36.3 µM
GI50 (SN12C): 43.7 µM
GI50 (HOP-92): 38 µM
GI50 (UACC-257): 35.5 µM
GI50 (UACC-62): 63.1 µM
GI50 (UO-31): 35.5 µM
GI50 (EKVX): 41.7 µM
GI50 (786-0): > 100 µM
GI50 (SF-268): 29.5 µM
GI50 (NCI/ADR-RES): 33.1 µM
GI50 (SK-MEL-2): 45.7 µM
GI50 (SNB-75): 55 µM
GI50 (T47D): 45.7 µM
GI50 (IGROV-1): 95.5 µM
GI50 (HCT-116): 38 µM
GI50 (A498): 95.5 µM
GI50 (SK-MEL-28): > 100 µM
GI50 (SF-539): > 100 µM
GI50 (PC-3): 38 µM
GI50 (OVCAR-4): 39.8 µM
GI50 (M14): > 100 µM
GI50 (MDA-MB-231): 58.9 µM
GI50 (RXF 393): 77.6 µM
GI50 (NCI-H226): 57.5 µM
GI50 (MCF7): 40.7 µM
GI50 (SK-OV-3): > 100 µM
GI50 (CAKI-1): 55 µM
GI50 (HT-29): 91.2 µM
GI50 (NCI-H522): 23.4 µM
GI50 (OVCAR-3): 42.7 µM
GI50 (COLO 205): 52.5 µM
GI50 (OVCAR-8): 39.8 µM
GI50 (SK-MEL-5): 38.9 µM
GI50 (MDA-MB-435): 79.4 µM
GI50 (ACHN): 55 µM
GI50 [1]: 22.4 µM
GI50 (HCT-15): 66.1 µM
GI50 (LOX IMVI): 58.9 µM
GI50 (OVCAR-5): 91.2 µM
GI50 (BT-549): 46.8 µM
GI50 (U-251): 33.9 µM
GI50 (A549): 60.3 µM
GI50 (MOLT-4): 40.7 µM

CC(NC(=O)Nc1nc2ccccc2s1)(C(F)(F)F)C(F)(F)F
GI50 (K562): 17 µM
GI50 (SN12C): 25.7 µM
GI50 (HOP-92): 75.9 µM
GI50 (UACC-257): 51.3 µM
GI50 (UACC-62): > 100 µM
GI50 (UO-31): 2.19 µM
GI50 (EKVX): 74.1 µM
GI50 (786-0): 20.4 µM
GI50 (SF-268): 29.5 µM
GI50 (NCI/ADR-RES): > 100 µM
GI50 (SK-MEL-2): 30.2 µM
GI50 (SNB-75): 7.59 µM
GI50 (CCRF-CEM): 27.5 µM
GI50 (T47D): 38 µM
GI50 (IGROV-1): 41.7 µM
GI50 (HCT-116): 41.7 µM
GI50 (A498): > 100 µM
GI50 (SK-MEL-28): 72.4 µM
GI50 (SF-539): 24.5 µM
GI50 (PC-3): 34.7 µM
GI50 (OVCAR-4): 21.9 µM
GI50 (M14): 37.2 µM
GI50 (MDA-MB-231): 34.7 µM
GI50 (RXF 393): 64.6 µM
GI50 (NCI-H226): 38.9 µM
GI50 (MCF7): 38 µM
GI50 (SK-OV-3): 52.5 µM
GI50 (CAKI-1): 38.9 µM
GI50 (HT-29): 19.5 µM
GI50 (NCI-H522): 24.5 µM
GI50 (COLO 205): 38 µM
GI50 (OVCAR-8): 52.5 µM
GI50 (SK-MEL-5): 49 µM
GI50 (MDA-MB-435): 41.7 µM
GI50 (ACHN): 28.8 µM
GI50 [1]: 18.6 µM
GI50 (HCT-15): > 100 µM
GI50 (LOX IMVI): 36.3 µM
GI50 (OVCAR-5): 81.3 µM
GI50 (BT-549): > 100 µM
GI50 (U-251): 33.9 µM
GI50 (A549): 16.2 µM
GI50 (MOLT-4): 18.2 µM
